Activity calls are given as the source filed them. The calls are words filed in the database; no cut-off is given here.
How the values were obtained:
[1] = species on record: Oryctolagus cuniculus; assay: Inhibition of cap-independent HCV-IRES-induced translation in rabbit reticulocyte lysate at 500 nM after 1.5 hrs by luciferase reporter gene assay; assay type: functional
In short: (§1)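 Capped bicistronic reporter mRNA: cap-dependent firefly luciferase first cistron, HCV IRES-driven Renilla second cistron. Transcribed in vitro with SP6 from the BamHI-linearised plasmid. 200 ng RNA translated in rabbit reticulocyte lysate with 70 mM KCl, 2 mM DTT, RNasin and compound in DMSO (5% v/v final), 30 °C for 1.5 h. Dual luciferase readout. Duplicates, 4 independent assays, mean IC50 by curve fit.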

[2] = system: Jurkat; assay: Antiproliferative activity against human Jurkat T cells up to 10^4 nM after 72 hrs by MTT assay; assay type: functional, cell-based
In short: (§2)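 HeLa and SK-MEL2 grown in DMEM, Jurkat in RPMI 1640, each with 10% FBS and penicillin-streptomycin, at 37 °C and 5% CO2. Adherent cells seeded at 2000/well and left to recover overnight; Jurkat seeded at 5000/well with no recovery. Compound added in DMSO (0.1% final), then 72 h incubation and MTT readout.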

[3] = system: SK-MEL-2; assay: Antiproliferative activity against human SK-MEL-2 cells up to 10^4 nM after 72 hrs by MTT assay in presence of 10% FBS; assay type: functional, cell-based; in short: as §2
[4] = system: HeLa; assay: Antiproliferative activity against human HeLa cells up to 500 nM after 72 hrs by MTT assay; assay type: functional, cell-based; in short: as §2
[5] = system: Jurkat; assay: Immunosuppressive activity in human Jurkat T cells assessed as inhibition of IL-2 transcription; assay type: functional, cell-based
[6] = Antiproliferative activity against BAEC assessed as DNA synthesis level after 24 hrs by thymidine incorporation assay; details: Bos taurus
In short: (§3)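 Cells kept at 37 °C, 5% CO2 with penicillin-streptomycin and 10% FBS. Adherent lines seeded at 2000 cells/well and left to recover overnight; Jurkat seeded at 5000 cells/well with no recovery period. Compound added in DMSO (0.1% final, vehicle-only control) at 0.001–100 nM over 10 wells. DNA synthesis read out after 24 h. Mean IC50 from at least 3 independent assays.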

[7] = system: HaCaT; assay: Antiproliferative activity against human HaCaT cells assessed as DNA synthesis level after 24 hrs by thymidine incorporation assay; assay type: functional, cell-based; in short: as §3
[8] = Half life in RPMI media at 10 uM by HPLC analysis; assay type: physicochemical
In short: (§4)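 Compound added from DMSO stock to pre-heated RPMI 1640 (1.8 mL) plus 0.2 mL human AB male serum or FBS, or to 2 mL RPMI alone, at final 1 or 10 μM. Samples analysed by HPLC at pH 9.5 (formic acid/ammonia in acetonitrile/water), with conversion taken from the substrate/internal standard peak ratio. Run in triplicate; half-lives ± SD.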

[9] = Half life in RPMI media at 10 uM by HPLC analysis in presence of fetal bovine serum; assay type: ADME; details: cattle; in short: as §4
[10] = Half life in RPMI media at 10 uM by HPLC analysis in presence of human blood serum; assay type: ADME; in short: as §4
[11] = Selectivity ratio of IC50 for MEF to IC50 for human Jurkat T cells; assay type: cell-based; details: mouse (MEF) and human (Jurkat T cells), read-out: Ratio IC50
[12] = Selectivity ratio of IC50 for MEF to IC50 for human SK-MEL-2 cells; assay type: cell-based; details: mouse (MEF) and human (SK-MEL-2 cells), MEF and SK-MEL-2 cells; read-out: Ratio IC50
[13] = system: MEF; assay: Antiproliferative activity against MEF after 72 hrs by MTT assay; assay type: cell-based; details: Mus musculus
[14] = Selectivity ratio of IC50 for MEF to IC50 for human HeLa cells; assay type: cell-based; details: mouse (MEF) and human (HeLa cells), read-out: Ratio IC50
[15] = system: SK-MEL-2; assay: Antiproliferative activity against human SK-MEL-2 cells after 72 hrs by MTT assay in presence of 5% FBS; assay type: functional, cell-based; details: SK-MEL-2, 72 h
In short: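 SK-MEL2 grown with reduced serum (5% FBS) to slow proliferation. Compounds added in DMSO (0.1% final), followed by a 72 h MTT proliferation assay.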

[16] = Dissociation constant, pKa of the compound; assay type: physicochemical
[17] = Binding affinity to eIF4A1/2 in rabbit reticulocyte lysate assessed as inhibition of cap-dependent translation after 1.5 hrs by dual luciferase reporter gene assay; parameters: species or system Oryctolagus cuniculus; in short: as §1
[18] = system: SK-MEL-2; assay: Antiproliferative activity against human SK-MEL-2 cells after 72 hrs by MTT assay in presence of 10% FBS; assay type: functional, cell-based; details: SK-MEL-2, 72 h; in short: as §2
[19] = system: HeLa; assay: Antiproliferative activity against human HeLa cells after 72 hrs by MTT assay; assay type: functional, cell-based; in short: as §2
[20] = system: SK-MEL-2; assay: Selectivity ratio of IC50 for human SK-MEL-2 cells in presence of 10% FBS to IC50 for human SK-MEL-2 cells in presence of 5% FBS; assay type: functional
[21] = species on record: Oryctolagus cuniculus; assay: Binding affinity to eIF4A1/2 in rabbit reticulocyte lysate assessed as inhibition of cap-dependent translation up to 500 nM after 1.5 hrs by dual luciferase reporter gene assay; in short: as §1
[22] = system: RKO; assay: Antiproliferative activity against human RKO cells assessed as DNA synthesis level after 24 hrs by thymidine incorporation assay; assay type: functional, cell-based; in short: as §3
[23] = system: HeLa; assay: Antiproliferative activity against human HeLa cells assessed as DNA synthesis level after 24 hrs by thymidine incorporation assay; assay type: functional, cell-based; in short: as §3
[24] = system: SK-MEL-2; assay: Selectivity ratio of IC50 for human SK-MEL-2 cells in presence of 5% FBS to IC50 for human SK-MEL-2 cells in presence of 10% FBS; assay type: functional
[25] = Antiproliferative activity against human Jurkat T cells after 72 hrs by MTT assay; assay type: functional, cell-based; in short: as §2
[26] = Antiproliferative activity against human Jurkat T cells assessed as DNA synthesis level after 24 hrs by thymidine incorporation assay; assay type: functional, cell-based; in short: as §3
[27] = species on record: Oryctolagus cuniculus; assay: Binding affinity to eIF4A1/2 in rabbit reticulocyte lysate assessed as cap-dependent translation at 500 nM after 1.5 hrs by dual luciferase reporter gene assay relative to control
In short: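 Rabbit reticulocyte lysate translating the cap-dependent/HCV IRES dual-luciferase mRNA, with compound at 500 nM in DMSO (5% v/v final), 30 °C for 1.5 h. Cap-dependent luciferase expressed as % translation relative to DMSO control.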

Compound	inhibition [1]	Activity [2]	Activity [3]	Activity [4]	IC50 [5] [µM]	IC50 [18] [µM]	other results
COC/C=C/C=C/C(C)=C/[C@@H]1Cc2nc(cs2)CCCCC(=O)O[C@@H](C)C/C(C)=C/C#CC(=O)O1	inactive	inactive	inactive	inactive			
CC(/C=C/CCCO)=C\[C@@H]1Cc2nc(cs2)[C@@H](C)C[C@@H](NC(=O)OC(C)(C)C)CC(=O)O[C@@H](C)C/C(C)=C/C=C\C(=O)O1					> 1		
CC(/C=C/CCCN(C)C)=C\[C@@H]1Cc2nc(cs2)[C@@H](C)C[C@@H](NC(=O)OC(C)(C)C)CC(=O)O[C@@H](C)C/C(C)=C/C=C\C(=O)O1					0.33		IC50 [6]: > 0.02 µM; IC50 [7]: > 0.1 µM
CC(/C=C/C(C)=C/[C@@H]1Cc2nc(cs2)CCCCC(=O)O[C@@H](C)C/C(C)=C/C#CC(=O)O1)=C\CN1CCCC1		inactive	inactive	inactive			
CC(/C=C/C(C)=C/[C@@H]1Cc2nc(cs2)CCCCC(=O)O[C@@H](C)C/C(C)=C/C=C\C(=O)O1)=C\CN1CCOCC1	inactive	inactive				0.32	t1/2 [8]: 0.89 h; t1/2 [9]: 9.23 h; t1/2 [10]: 17.8 h; selectivity ratio [11]: 5; selectivity ratio [12]: 5; IC50 [13]: > 2 µM; selectivity ratio [14]: 5; IC50 [15]: 0.157 µM; pKa [16]: 8.36; IC50 [17]: 0.0722 µM; IC50 [19]: 0.43 µM; Ratio IC50 [20]: 2
COC/C=C/C=C/C(C)=C/[C@@H]1Cc2nc(cs2)CCCCC(=O)O[C@@H](C)C/C(C)=C/C=C\C(=O)O1	inactive	inactive		inactive		> 5	inhibition [21]: inactive
CC(/C=C/C=C/CO)=C\[C@@H]1Cc2nc(cs2)CCCCC(=O)O[C@@H](C)C/C(C)=C/C#CC(=O)O1	inactive	inactive	inactive	inactive			
COCCC/C=C/C(C)=C/[C@@H]1Cc2nc(cs2)[C@@H](C)C[C@@H](NC(=O)OC(C)(C)C)CC(=O)O[C@@H](C)C/C(C)=C/C=C\C(=O)O1					> 1		
C/C(Br)=C\[C@@H]1Cc2nc(cs2)CCCCC(=O)O[C@@H](C)C/C(C)=C/C=CC(=O)O1		inactive	inactive	inactive			
CC(/C=C/CCCO)=C\[C@@H]1Cc2nc(cs2)[C@@H](C)C[C@@H](NC(=O)OC(C)(C)C)CC(=O)O[C@@H](C)C/C(C)=C/C#CC(=O)O1					0.34		IC50 [6]: > 0.02 µM; IC50 [7]: > 0.1 µM; IC50 [22]: > 0.1 µM; IC50 [23]: > 0.1 µM
CC(/C=C/C(C)=C/[C@@H]1Cc2nc(cs2)CCCCC(=O)O[C@@H](C)C/C(C)=C/C=C\C(=O)O1)=C\CN1CCCC1	inactive					0.027	t1/2 [8]: 3.87 h; t1/2 [9]: 14.8 h; t1/2 [10]: 11.7 h; selectivity ratio [11]: 4; selectivity ratio [12]: 4; IC50 [13]: > 0.1 µM; selectivity ratio [14]: 4; IC50 [15]: 0.154 µM; pKa [16]: 11; Ratio IC50 [24]: 6; IC50 [17]: 0.0548 µM; IC50 [25]: 0.025 µM; IC50 [19]: 0.023 µM
CC(/C=C/C(C)=C/[C@@H]1Cc2nc(cs2)[C@@H](C)C[C@@H](NC(=O)c2ccccc2)CC(=O)O[C@@H](C)C/C(C)=C/C=C\C(=O)O1)=C\CN(C)C					0.015		IC50 [6]: 0.0128 µM; IC50 [26]: 0.0116 µM; IC50 [7]: 0.0034 µM; IC50 [22]: 0.0042 µM; IC50 [23]: 0.0161 µM
COCCC/C=C/C(C)=C/[C@@H]1Cc2nc(cs2)CCCCC(=O)O[C@@H](C)C/C(C)=C/C#CC(=O)O1	inactive		inactive	inactive			IC50 [25]: > 10 µM
CC(/C=C/C(C)=C/[C@@H]1Cc2nc(cs2)CCCCC(=O)O[C@@H](C)C/C(C)=C/C#CC(=O)O1)=C\CN1CCOCC1	inactive	inactive		inactive		> 5	
CC(/C=C/C(C)=C/[C@@H]1Cc2nc(cs2)[C@@H](C)C[C@@H](NC(=O)C(F)(F)F)CC(=O)O[C@@H](C)C/C(C)=C/C=C\C(=O)O1)=C\CN(C)C					0.3		IC50 [7]: > 0.1 µM; IC50 [22]: > 0.1 µM; IC50 [23]: > 0.1 µM
CC(/C=C/C(C)=C/[C@@H]1Cc2nc(cs2)[C@@H](C)C[C@@H](N)CC(=O)O[C@@H](C)C/C(C)=C/C=C\C(=O)O1)=C\CN(C)C [PATEAMINE A]					0.004		IC50 [6]: 0.0005 µM; IC50 [26]: 0.0006 µM; IC50 [7]: 0.00042 µM; IC50 [22]: 0.00038 µM; IC50 [23]: 0.00072 µM
COCCC/C=C/C(C)=C/[C@@H]1Cc2nc(cs2)CCCCC(=O)O[C@@H](C)C/C(C)=C/C=C\C(=O)O1	inactive	inactive	inactive	inactive			inhibition [21]: inactive
CC(Br)=C[C@@H]1Cc2nc(cs2)CCCCC(=O)O[C@@H](C)C/C(C)=C/C=C\C(=O)O1	inactive			inactive		> 10	inhibition [21]: inactive; IC50 [25]: > 10 µM
CC(/C=C/C(C)=C/[C@@H]1Cc2nc(cs2)CCCCC(=O)O[C@@H](C)C/C(C)=C/C#CC(=O)O1)=C\CN(C)C	inactive	inactive	inactive	inactive			inhibition [21]: inactive
CC(/C=C/C(C)=C/[C@@H]1Cc2nc(cs2)CCCCC(=O)O[C@@H](C)C/C(C)=C/C=C/C(=O)O1)=C\CN(C)C	inactive					0.95	Activity [27]: 80%; IC50 [17]: > 0.5 µM; IC50 [25]: > 10 µM; IC50 [19]: 0.86 µM
CC(/C=C/CCCO)=C\[C@@H]1Cc2nc(cs2)CCCCC(=O)O[C@@H](C)C/C(C)=C/C=C\C(=O)O1	inactive			inactive		> 5	inhibition [21]: inactive; IC50 [25]: > 5 µM
C/C(Br)=C\[C@@H]1Cc2nc(cs2)CCCCC(=O)O[C@@H](C)C/C(C)=C/C#CC(=O)O1	inactive	inactive	inactive	inactive			
COCCC/C=C/C(C)=C/[C@@H]1Cc2nc(cs2)[C@@H](C)C[C@@H](NC(=O)OC(C)(C)C)CC(=O)O[C@@H](C)C/C(C)=C/C#CC(=O)O1					0.055		IC50 [6]: > 0.02 µM; IC50 [7]: > 0.1 µM; IC50 [22]: > 0.1 µM; IC50 [23]: > 0.1 µM
CC(/C=C/C=C/CO)=C\[C@@H]1Cc2nc(cs2)CCCCC(=O)O[C@@H](C)C/C(C)=C/C=C\C(=O)O1	inactive					> 5	IC50 [17]: > 0.5 µM; IC50 [25]: > 10 µM; IC50 [19]: > 5 µM
CC(/C=C/CCCO)=C\[C@@H]1Cc2nc(cs2)CCCCC(=O)O[C@@H](C)C/C(C)=C/C#CC(=O)O1	inactive	inactive	inactive	inactive			
